According to ChEMBL document CHEMBL1148740, “Synthesis and SAR investigations for novel melanin-concentrating hormone 1 receptor (MCH1) antagonists Part 1. The discovery of arylacetamides as viable replacements for the dihydropyrimidinone moiety of an HTS hit” (J Med Chem, 2007):

Columns and labels:
[1] = Drug level in Sprague-Dawley rat brain at 10 mg/kg, po after 4 hrs; format: ADME, organism-based; design: dose 10 mg/kg, route oral; details: read-out: Drug uptake
Outline: (§1)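 Femoral-artery-cannulated male Sprague-Dawley rats (300-350 g), n = 3, were given 10 mg/kg orally in vehicle. Blood was drawn predose and at 1, 2 and 4 h; brains were collected at 4 h and stored at -80 °C. Plasma or brain homogenate was pooled from three rats per time point, protein-precipitated and analysed by LC/MS/MS. Quantitation limits were 2 ng/mL plasma and 2 ng/g brain.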

[2] = Drug level in Sprague-Dawley rat plasma at 10 mg/kg, po after 4 hrs; format: ADME, organism-based; design: dose 10 mg/kg, route oral; outline: as §1
[3] = Drug level in Sprague-Dawley rat plasma at 10 mg/kg, po after 2 hrs; format: ADME, organism-based; design: dose 10 mg/kg, route oral; outline: as §1
[4] = target: T1, Melanin-concentrating hormone receptor 1 (Rattus norvegicus, UniProt P97639); experiment: Antagonist activity at rat MCHR1 expressed in HEK293 cells assessed as effect on calcium mobilization; format: functional, cell-based
T1 sequence (P97639 whole entry): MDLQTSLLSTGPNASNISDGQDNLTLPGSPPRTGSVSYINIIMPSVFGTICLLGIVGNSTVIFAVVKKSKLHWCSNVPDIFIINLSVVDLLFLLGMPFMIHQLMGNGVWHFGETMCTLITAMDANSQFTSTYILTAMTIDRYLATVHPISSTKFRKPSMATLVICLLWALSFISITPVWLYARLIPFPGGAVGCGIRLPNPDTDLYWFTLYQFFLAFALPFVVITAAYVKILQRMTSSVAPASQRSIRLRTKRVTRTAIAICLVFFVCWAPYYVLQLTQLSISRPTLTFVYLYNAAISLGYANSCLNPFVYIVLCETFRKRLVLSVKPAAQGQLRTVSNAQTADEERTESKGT
Outline: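 HEK293 cells stably expressing rat MCH1 were seeded for 16 h, loaded with 1.5 µM Fluo4 in HBSS for 60 min, washed, and preincubated 20 min with a range of test concentrations. They were then challenged with 30 nM MCH peptide. Calcium-driven fluorescence was read on a FLIPR, and IC50 came from nonlinear curve fitting.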

[5] = Drug level in Sprague-Dawley rat plasma at 10 mg/kg, po after 1 hr; format: ADME, organism-based; design: dose 10 mg/kg, route oral; outline: as §1
[6] = target: T1, Melanin-concentrating hormone receptor 1; experiment: Displacement of [3H]SNAP 7941 from rat MCHR1 expressed in HEK293 cells; format: cell-based
Outline: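 Membranes from PEAK-RAPID HEK293 cells transiently transfected with rat MCH1 were incubated with varying concentrations of [3H]SNAP-7941. Buffer was 50 mM Tris, 10 mM MgCl2, 0.16 mM PMSF, 1 mM 1,10-phenanthroline, 0.2% BSA, pH 7.4; incubation 25 °C, 90 min. Ki is the mean ± SEM of n = 3.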

[7] = Tmax in Sprague-Dawley rat at 2 mg/kg, po and 1 mg/kg, iv; format: ADME, organism-based; details: in vivo
Outline: (§2)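 Male Sprague-Dawley rats (200-250 g), n = 2, received 1 mg/kg iv, then 2 mg/kg orally in the same rat 24 h later. Plasma was taken from sampled blood by centrifugation and analysed by turbulent-flow LC/MS/MS. For blood/plasma distribution, blood was spiked at 109 ng/mL. Parameters came from plasma concentration-time profiles.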

[8] = Volume of distribution in Sprague-Dawley rat at 2 mg/kg, po and 1 mg/kg, iv; format: ADME, organism-based; details: in vivo, read-out: Vss; outline: as §2
[9] = Half life in Sprague-Dawley rat at 2 mg/kg, po and 1 mg/kg, iv; format: ADME, organism-based; details: in vivo; outline: as §2
Rattus norvegicus [10] = species on record: Rattus norvegicus; experiment: Anxiolytic activity in rat assessed as increase in social interaction time relative to control; format: functional
Outline: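 Rats were acclimated 5 days, housed singly 5 days and handled 5 min daily. Weight-matched (±5%) unfamiliar pairs got identical treatment 1 h before testing, five pairs per group. Chlordiazepoxide 5 mg/kg was the reference. Pairs were placed 15 min in a floor-gridded arena, sessions were videotaped, and social interaction time was scored.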

[11] = Bioavailability in Sprague-Dawley rat at 2 mg/kg, po and 1 mg/kg, iv; format: ADME, organism-based; details: in vivo; outline: as §2
[12] = Plasma clearance in Sprague-Dawley rat at 2 mg/kg, po and 1 mg/kg, iv; format: ADME, organism-based; outline: as §2
[13] = Cmax in Sprague-Dawley rat at 2 mg/kg, po and 1 mg/kg, iv; format: ADME, organism-based; details: in vivo; outline: as §2
Rattus norvegicus [14] = experiment: Anxiolytic activity in rat assessed as increase in social interaction time at 0.3 mg/kg, po relative to control
[15] = Blood clearance in Sprague-Dawley rat at 2 mg/kg, po and 1 mg/kg, iv; format: ADME, organism-based; details: whole blood; outline: as §2
[16] = Bioavailability in Sprague-Dawley rat at 1 mg/kg, po and 1 mg/kg, iv; format: ADME, organism-based; details: in vivo
Outline: (§3)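 Sprague-Dawley rats were dosed 1 mg/kg orally (n = 2) and 1 mg/kg iv (n = 2). Plasma concentration-time profiles were measured by LC/MS/MS and used for pharmacokinetic analysis.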

[17] = Volume of distribution in Sprague-Dawley rat at 1 mg/kg, po and 1 mg/kg, iv; format: ADME, organism-based; details: in vivo, read-out: Vss; outline: as §3
[18] = Cmax in Sprague-Dawley rat at 1 mg/kg, po and 1 mg/kg, iv; format: ADME, organism-based; details: in vivo; outline: as §3
[19] = Tmax in Sprague-Dawley rat at 1 mg/kg, po and 1 mg/kg, iv; format: ADME, organism-based; details: in vivo; outline: as §3
[20] = Plasma clearance in Sprague-Dawley rat at 1 mg/kg, po and 1 mg/kg, iv; format: ADME, organism-based; outline: as §3
[21] = Half life in Sprague-Dawley rat at 1 mg/kg, po and 1 mg/kg, iv; format: ADME, organism-based; details: in vivo; outline: as §3

Structure (SMILES): Cc1ccc(NC(=O)C(C)C)cc1C1CCN(CCCNC(=O)C(c2ccccc2)c2ccccc2)CC1
- concentration at 4 h [1]: 13 ng/g
- concentration at 4 h [2]: 75 ng/mL
- concentration at 2 h [3]: 59 ng/mL
- IC50 [4]: 27 nM
- concentration at 1 h [5]: 69 ng/mL
- Ki [6]: 3 nM

Structure (SMILES): CCC(C(=O)NCCCN1CCC(c2cccc(NC(=O)C(C)C)c2)CC1)(c1ccccc1)c1ccccc1
- IC50 [4]: 190 nM

Structure (SMILES): CC(C)C(=O)Nc1cccc(C2CCN(CCCNC(=O)C(C)(c3ccccc3)c3ccccc3)CC2)c1
- IC50 [4]: 140 nM
- Ki [6]: 7.5 nM

Structure (SMILES): CC(C)C(=O)Nc1cccc(C2CCN(CCCCCCNC(=O)C(c3ccccc3)c3ccccc3)CC2)c1
- IC50 [4]: 600 nM
- Ki [6]: 29 nM

Structure (SMILES): CC(C)C(=O)Nc1cccc(C2CCN(CCCNC(=O)C(c3ccccc3)c3ccccc3)CC2)c1
- concentration at 4 h [2]: 15 ng/mL
- concentration at 2 h [3]: 12 ng/mL
- IC50 [4]: 25 nM
- concentration at 1 h [5]: 15 ng/mL
- Ki [6]: 1.9 nM

Structure (SMILES): CC(C)C(=O)Nc1cccc(C2CCN(CCCCNC(=O)C(c3ccccc3)c3ccccc3)CC2)c1
- IC50 [4]: 620 nM
- Ki [6]: 50 nM

Structure (SMILES): CC(C)C(=O)Nc1cccc(C2CCN(CCCNC(=O)C(c3ccc(F)cc3)c3ccc(F)cc3)CC2)c1
- IC50 [4]: 13 nM
- Ki [6]: 1.4 nM

Structure (SMILES): CC(C)C(=O)Nc1cccc(C2CCN(CCCCCNC(=O)C(c3ccccc3)c3ccccc3)CC2)c1
- Ki [6]: 47 nM

Structure (SMILES): CC(C)C(=O)Nc1cc(C2CCN(CCCNC(=O)C(c3ccc(F)cc3)c3ccc(F)cc3)CC2)c(F)cc1F
- Tmax [7]: 0.6 h
- Vd [8]: 3.6 L/kg
- half-life [9]: 2.1 h
- Activity (Rattus norvegicus [10]): 69.3 s
- minimal effective dose (Rattus norvegicus [10]; Rattus norvegicus, read-out: MED): 0.3 mg/kg
- bioavailability [11]: 48%
- IC50 [4]: 34 nM
- clearance [12]: 40 mL/min/kg
- Cmax [13]: 80 ng/mL
- Time (Rattus norvegicus [14]): 69.3 s
- clearance [15]: 60 mL/min/kg
- Ki [6]: 1.8 nM

Structure (SMILES): CCCCCC(C(=O)NCCCN1CCC(c2cccc(NC(=O)C(C)C)c2)CC1)(c1ccccc1)c1ccccc1
- Ki [6]: 8.5 nM

Structure (SMILES): CC(C)C(=O)Nc1c(F)cc(F)c(C2CCN(CCCNC(=O)C(c3ccc(F)cc3)c3ccc(F)cc3)CC2)c1F
- Ki [6]: 2.9 nM

Structure (SMILES): Cc1ccc(NC(=O)C(C)C)cc1C1CCN(CCCNC(=O)[C@H](C)c2ccc(F)cc2)CC1
- IC50 [4]: 65 nM
- Ki [6]: 28 nM

Structure (SMILES): Cc1ccc(NC(=O)C(C)C)cc1C1CCN(CCCNC(=O)C2(c3ccc(F)cc3)CCCC2)CC1
- IC50 [4]: 44 nM
- Ki [6]: 3.8 nM

Structure (SMILES): Cc1ccc(C2CCN(CCCNC(=O)C(c3ccccc3)c3ccccc3)CC2)cc1NC(=O)C(C)C
- IC50 [4]: > 1000 nM
- Ki [6]: 500 nM

Structure (SMILES): Cc1ccc(NC(=O)C(C)C)cc1C1CCN(CCCNC(=O)C(O)(c2ccccc2)c2ccccc2)CC1
- IC50 [4]: 27 nM
- Ki [6]: 0.6 nM

Structure (SMILES): CC(C)C(=O)Nc1cccc(C2CCN(CCNC(=O)C(c3ccccc3)c3ccccc3)CC2)c1
- IC50 [4]: 57 nM
- Ki [6]: 1.9 nM

Structure (SMILES): Cc1ccc(NC(=O)C(C)C)cc1C1CCN(CCCNC(=O)[C@@H](C)c2ccc(F)cc2)CC1
- Tmax [7]: 2.2 h
- Vd [8]: 3.4 L/kg
- half-life [9]: 4.2 h
- bioavailability [11]: 81%
- IC50 [4]: 26 nM
- clearance [12]: 25 mL/min/kg
- Cmax [13]: 305 ng/mL
- clearance [15]: 55 mL/min/kg
- Ki [6]: 10 nM

Structure (SMILES): Cc1ccc(NC(=O)C(C)C)cc1C1CCN(CCCNC(=O)C2(c3ccc(F)cc3)CCCCC2)CC1
- IC50 [4]: 190 nM
- Ki [6]: 1.9 nM

Structure (SMILES): Cc1ccc(NC(=O)C(C)C)cc1C1CCN(CCCNC(=O)C(c2ccc(F)cc2)c2ccc(F)cc2)CC1
- IC50 [4]: 27 nM
- Ki [6]: 0.62 nM

Structure (SMILES): Cc1ccc(NC(=O)C(C)C)cc1C1CCN(CCCNC(=O)C(C)c2ccccc2)CC1 (single isomer, unassigned; form 1)
- IC50 [4]: 68 nM
- Ki [6]: 34 nM

Structure (SMILES): Cc1ccc(NC(=O)C(C)C)cc1C1CCN(CCCNC(=O)C(C)c2ccccc2)CC1 (single isomer, unassigned; form 2)
- IC50 [4]: 130 nM
- Ki [6]: 37 nM

Structure (SMILES): CNC1=Nc2ccc(Cl)cc2C(c2ccccc2)=[N+]([O-])C1 [CHLORDIAZEPOXIDE]
- Time (Rattus norvegicus [14]): 85.1 s

Structure (SMILES): COCC1=C(C(=O)OC)[C@H](c2ccc(F)c(F)c2)N(C(=O)NCCCN2CCC(c3cccc(NC(C)=O)c3)CC2)C(=O)N1 [SNAP-7941]
- bioavailability [16]: 6%
- Vd [17]: 24 L/kg
- Cmax [18]: 2.02 ng/mL
- Tmax [19]: 4 h
- clearance [20]: 153 mL/min/kg
- half-life [21]: 1.7 h
- Ki [6]: 0.25 nM
